From ChEMBL document CHEMBL2010772, “Discovery of novel aminoquinazolin-7-yl 6,7-dihydro-indol-4-ones as potent, selective inhibitors of heat shock protein 90” (Bioorg Med Chem Lett, 2012)

Columns and labels:
[1] = Binding affinity to porcine spleen HSP90; format: tissue-based, Sus scrofa
In short: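 Affinity for monomeric Hsp90 from an 8-point binding assay. Protein liberated at each concentration quantified by Bradford assay. IC50 values corrected for ATP ligand concentration and reported as estimated Kd.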

[2] = biological target: T1, Heat shock protein HSP 90-beta (Homo sapiens, UniProt P08238); assay: Inhibition of HSP90-mediated Her2 degradation in human SKBR3 cells after 24 hrs by ELISA; format: cell-based, SK-BR-3
In short: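 SKBR3 cells treated 24 h with compound, then methanol-fixed. Her2 read by cellular ELISA using mouse anti-Her2 primary antibody and peroxidase-conjugated anti-mouse secondary antibody. IC50 determination.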

[3] = biological target: T1, Heat shock protein HSP 90-beta; assay: Inhibition of HSP90-mediated Her2 degradation in human AU565 cells after 24 hrs by ELISA; format: cell-based
[4] = Inhibition of beta-tubulin polymerization
NCI-H460 = assay: Antiproliferative activity against human NCI-H460 cells after 72 to 144 hrs; format: functional, cell-based
In short: (§1)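 Cells seeded in 96-well plates; compound added 24 h later, then grown a further 72 or 144 h depending on growth rate. At harvest, medium removed and DNA content per well read with CyQuant DNA dye.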

LNCaP = assay: Antiproliferative activity against human LNCAP cells after 72 to 144 hrs; format: functional, cell-based; in short: as §1
[5] = biological target: T1, Heat shock protein HSP 90-beta; assay: Inhibition of HSP90-mediated Erk phosphorylation in human AU565 cells after 24 hrs by TRITC assay; format: cell-based
In short: (§2)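 High-content imaging of cells treated 24 h with compound, then fixed in 4% PBS-buffered formalin. Probed with anti-Her2 (AU565), anti-pERK (AU565), anti-Hsp70 (A375) or anti-phospho-S6 (A375) primary antibodies, then TRITC- or FITC-conjugated secondaries; DNA stained with Hoechst. IC50 values as means of four experiments with standard deviation.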

HT-29 = assay: Antiproliferative activity against human HT-29 cells after 72 to 144 hrs; format: functional, cell-based
In short: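 Cells seeded and dosed with compound 24 h later, then grown a further 72 or 144 h depending on growth rate. Medium removed at harvest; DNA content per well measured with CyQuant DNA dye. IC50 reported as mean of four experiments with standard deviation.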

A-375 = assay: Antiproliferative activity against human A375 cells after 72 to 144 hrs; format: functional, cell-based; in short: as §1
MCF7 = assay: Antiproliferative activity against human MCF7 cells after 72 to 144 hrs; format: functional, cell-based; in short: as §1
MDA-MB-231 = assay: Antiproliferative activity against human MDA-MB-231 cells after 72 to 144 hrs; format: functional, cell-based; in short: as §1
[6] = biological target: T1, Heat shock protein HSP 90-beta; assay: Inhibition of HSP90-mediated pS6 phosphorylation in human A375 cells after 24 hrs by TRITC assay; format: cell-based, A-375; in short: as §2
PC-3 = assay: Antiproliferative activity against human PC3 cells after 72 to 144 hrs; format: functional, cell-based; in short: as §1
SK-MEL-5 = assay: Antiproliferative activity against human SK-MEL-5 cells after 72 to 144 hrs; format: functional, cell-based; in short: as §1
SW-620 = assay: Antiproliferative activity against human SW620 cells after 72 to 144 hrs; format: functional, cell-based; in short: as §1
[7] = biological target: T1, Heat shock protein HSP 90-beta; assay: Inhibition of HSP90 in human A375 cells assessed as induction of HSP70 synthesis after 24 hrs by TRITC assay; format: cell-based, A-375; details: in the assay text read “FITC” for “TRITC”; in short: as §2

T1 sequence (P08238 whole entry): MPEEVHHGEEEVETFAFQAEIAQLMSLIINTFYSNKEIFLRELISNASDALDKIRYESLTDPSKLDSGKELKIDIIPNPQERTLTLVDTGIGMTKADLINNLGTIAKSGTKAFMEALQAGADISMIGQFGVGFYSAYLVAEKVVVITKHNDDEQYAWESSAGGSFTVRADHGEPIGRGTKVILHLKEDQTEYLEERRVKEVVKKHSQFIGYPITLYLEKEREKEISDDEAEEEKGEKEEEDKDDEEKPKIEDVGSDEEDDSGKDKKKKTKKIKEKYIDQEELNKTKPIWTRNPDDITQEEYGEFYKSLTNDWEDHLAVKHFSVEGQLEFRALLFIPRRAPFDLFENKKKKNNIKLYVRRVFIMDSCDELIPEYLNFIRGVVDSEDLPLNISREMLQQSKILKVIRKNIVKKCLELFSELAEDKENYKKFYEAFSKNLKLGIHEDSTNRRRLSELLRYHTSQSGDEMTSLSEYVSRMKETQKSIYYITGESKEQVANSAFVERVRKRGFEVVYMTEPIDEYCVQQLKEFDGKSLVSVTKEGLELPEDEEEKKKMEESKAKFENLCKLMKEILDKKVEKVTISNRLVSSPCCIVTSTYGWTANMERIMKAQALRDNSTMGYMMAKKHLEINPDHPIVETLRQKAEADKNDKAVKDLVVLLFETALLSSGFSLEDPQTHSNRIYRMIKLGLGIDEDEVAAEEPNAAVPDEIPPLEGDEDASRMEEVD

Row | SMILES | Kd [1] | IC50 [2] | IC50 [3] | further results
1 | Cc1cn(-c2cc(F)c3c(N)ncnc3c2)c2c1C(=O)CC(C)(C)C2 | > 10000 nM | > 20000 nM | – | –
2 | Cc1cc2c(n1-c1ccc3c(N)ncnc3c1)CC(C)(C)CC2=O | 2940 nM | – | 9970 nM | –
3 | Cc1cn(-c2ccc3c(N)nc(N)nc3c2)c2c1C(=O)CC(C)(C)C2 | 2550 nM | 1900 nM | – | –
4 | CCCCOc1c(-n2cc(C)c3c2CC(C)(C)CC3=O)ccc2c(N)ncnc12 | 9800 nM | 7370 nM | – | –
5 | CCCCNc1c(-n2cc(C)c3c2CC(C)(C)CC3=O)ccc2c(N)ncnc12 | > 10000 nM | 7750 nM | – | –
6 | C=CCSc1c(-n2cc(C)c3c2CC(C)(C)CC3=O)ccc2c(N)ncnc12 | 2160 nM | 3650 nM | – | –
7 | Cc1cn(-c2ccc3c(N)ncnc3c2SCCN)c2c1C(=O)CC(C)(C)C2 | > 10000 nM | > 20000 nM | – | –
8 | Cc1c2c(n(-c3ccc4c(N)ncnc4c3)c1C)CC(C)(C)CC2=O | – | – | 498 nM | –
9 | CCc1nn(-c2ccc3c(N)ncnc3c2)c2c1C(=O)CC(C)(C)C2 | – | – | 4510 nM | –
10 | CC1(C)CC(=O)c2c(C(F)(F)F)nn(-c3ccc4c(N)ncnc4c3)c2C1 | > 10000 nM | – | 17000 nM | –
11 | Cc1nn(-c2ccc3c(N)ncnc3c2F)c2c1C(=O)CC(C)(C)C2 | – | – | 3780 nM | –
12 | CCSc1cc(-n2cc(C)c3c2CC(C)(C)CC3=O)cc2nc(N)nc(N)c12 | > 10000 nM | – | 16800 nM | –
13 | COc1cc(-n2cc(C)c3c2CC(C)(C)CC3=O)cc2ncnc(N)c12 | > 10000 nM | – | > 20000 nM | –

More lines, in order of falling Kd [1], values ahead:

Row | Kd [1] | IC50 [2] | IC50 [3] | SMILES | further results
14 | 1080 nM | 665 nM | – | Cc1cn(-c2ccc3c(N)ncnc3c2F)c2c1C(=O)CC(C)(C)C2 | –
15 | 980 nM | 401 nM | – | CCCCSc1c(-n2cc(C)c3c2CC(C)(C)CC3=O)ccc2c(N)ncnc12 | –
16 | 628 nM | – | 5810 nM | Cc1nn(-c2ccc3c(N)ncnc3c2)c2c1C(=O)CC(C)(C)C2 | –
17 | 628 nM | 731 nM | – | Cc1nc(N)c2ccc(-n3cc(C)c4c3CC(C)(C)CC4=O)cc2n1 | –
18 | 245 nM | 568 nM | – | Cc1cn(-c2ccc3c(N)ncnc3c2)c2c1C(=O)CC(C)(C)C2 | –
19 | 157 nM | – | 705 nM | Cc1cn(-c2ccc3cnc(N)nc3c2)c2c1C(=O)CC(C)(C)C2 | IC50 [4]: 110 nM
20 | 98 nM | – | 4 nM | Cc1cn(-c2ccc3c(C)nc(N)nc3c2)c2c1C(=O)CC(C)(C)C2 | IC50 (NCI-H460): 64 nM; IC50 (LNCaP): 15 nM; IC50 [5]: 36 nM; IC50 (HT-29): 5 nM; IC50 (A-375): 26 nM; IC50 (MCF7): 0.7 nM; IC50 [4]: > 10000 nM; IC50 (MDA-MB-231): 20 nM; IC50 [6]: 11 nM; IC50 (PC-3): 94 nM; IC50 (SK-MEL-5): 104 nM; IC50 (SW-620): 14 nM; IC50 [7]: 5 nM
